Measured values pooled from the literature.
Compare with care: the assays were run in different laboratories.
Read-out: cell growth or viability

Structure (SMILES) | cell line | assay | conditions | measurement | value
CCCCCCCc1ccc(-c2c(C)[nH]c(C)c(Cl)c2=O)cn1 | HEK293 | – | – | IC50 | > 10 µM
COc1cc(-c2ccc(-c3ccc(C(=N)N)nc3)s2)cc(OC)c1OC | SK-MEL-28 | SRB | – | GI50 | 1.62 µM
CCOC(=O)c1cn(CC)c2cc(OCc3ccccc3)ccc2c1=O | HEK293 | – | – | IC50 | > 10 µM
c1cc2c(cc1CNCC1(N3CCCC3)COC1)OCCO2 | T98G | – | 30 µM, 48 h | viability | 97.2%
Cc1cc(=O)c(-c2ccc(Oc3cccc(OC(F)(F)F)c3)cc2)c(C)[nH]1 | HEK293 | – | – | IC50 | > 10 µM
COc1cccc(Oc2ccccc2NC(=O)CNC(=O)c2cccc3ccccc23)c1 | SK-MEL-28 | SRB | 48 h | GI50 | 4.37 µM
CCC(=O)Nc1cc(Nc2nc(N3CCc4sccc4C3)c3cccnc3n2)c(OC)cc1N1CCN(CC)CC1 | NCI-H1975 | MTT | – | IC50 | 0.198 µM
Cc1[nH]c(C)c(-c2ccc(OCc3ccccc3C(F)(F)F)nc2)c(=O)c1Br | HEK293 | – | – | IC50 | > 10 µM
CCC(=O)Nc1cc(Nc2nc(N3CCc4sccc4C3)c3cccnc3n2)c(OC)cc1N(C)C | NCI-H1975 | MTT | – | IC50 | 3.84 µM
c1ccc(-c2ccc(CNCC3(N4CCCC4)COC3)o2)cc1 | GBM6 | – | 30 µM, 48 h | viability | 80.5%
C=CC(=O)Nc1cc(Nc2nc(N3CCc4sccc4C3)c3sccc3n2)c(OC)cc1N1CCN(C)CC1 | NCI-H1975 | MTT | – | IC50 | 6.65 µM
CC#CC(=O)N1CC[C@@H](n2cc(-c3ccc(Oc4c(F)cccc4F)cc3)c3c(N)n[nH]c(=O)c32)C1 | KARPAS-422 | ATP luminescence | 72 h | GI50 | 12.1 µM
c1ccc(-c2ccc(CNCC3(N4CCCC4)COC3)s2)cc1 | T98G | – | 30 µM, 48 h | viability | 69%
CCCc1n(Cc2ccc3ccccc3n2)cc[n+]1Cc1ccc2ccccc2c1 | NCI-H322M | SRB | – | TGI | 15 µM
C/C=C/C(=O)Nc1cc(Nc2nc(Nc3cnn(C)c3)c3sccc3n2)c(OC)cc1N(C)CCN(C)C | NCI-H1975 | MTT | – | IC50 | 3.07 µM
Cc1cccc2cc(CNCC3(N4CCCC4)COC3)cnc12 | GBM6 | – | 30 µM, 48 h | viability | 104%
CCCc1n(Cc2ccc3ccccc3n2)cc[n+]1Cc1ccc2ccccc2n1 | NCI-H322M | SRB | – | TGI | 41.9 µM

Structure (SMILES) | cell line | assay | conditions | measurement | value
Cc1cc(=O)c(-c2ccc(OCc3ccc(OC(F)(F)F)cc3)cc2)c(C)[nH]1 | HEK293 | – | – | IC50 | > 10 µM
Cc1cc(C)c(CNC(=O)c2cc(Cl)c3c(c2C)O[C@@](C)([C@H]2CC[C@H](N(C)C)CC2)O3)c(=O)[nH]1 | KARPAS-422 | – | 8 days | GI50 | 0.013 µM
c1cc2cc(CNCC3(N4CCCC4)COC3)ccc2[nH]1 | GBM6 | – | 30 µM, 48 h | viability | 101%
COc1ccc(-c2ccc(-c3ccc(C(=N)N)nc3)s2)cc1Cl | SF-539 | SRB | – | GI50 | 1.74 µM
C=CC(=O)Nc1cccc(Oc2nc(Nc3ccc(N4CCN(C)CC4)cc3)nc3ccsc23)c1 | NCI-H1975 | MTT | – | IC50 | 0.458 µM
Cc1[nH]c(C)c(-c2ccc(-c3ccc(F)cc3)cc2)c(=O)c1Br | HEK293 | – | – | IC50 | > 10 µM
Fc1ccc2[nH]cc(CNCC3(N4CCC(F)C4)COC3)c2c1 (stereo not shown) | T98G | – | 30 µM, 48 h | viability | 75.2%
COc1c(OCCCN2CCOCC2)ccc2c1N=C(NC(=O)c1cnc(N)nc1)N1CCN=C21 | KPL4 | – | – | EC50 | 0.0037 µM
C=CC(=O)Nc1cc(Nc2nc(Nc3cnn(C)c3)c3sccc3n2)c(OC)cc1N(C)CCN(C)C | NCI-H1975 | MTT | – | IC50 | 4.54 µM
Cn1cc(-c2cc(N3CCCCS3(=O)=O)ccc2Oc2ccc(F)cc2F)c2c(F)c[nH]c2c1=O | TMD8 | CCK-8 | 72 h | GI50 | 0.0093 µM
COc1ccc(-c2ccc(-c3ccc(C(=N)N)nc3)s2)cc1 | SK-MEL-28 | SRB | – | GI50 | 1.75 µM
FC1CCN(C2(CNCc3ccc(-c4ccccc4)o3)COC2)C1 (stereo not shown) | T98G | – | 30 µM, 48 h | viability | 96.4%
Cc1[nH]c(C)c(-c2ccc(OCCSc3ccncc3)cc2)c(=O)c1Br | HEK293 | – | – | IC50 | > 10 µM
COc1cc(N(C)CCN(C)C)c(NC(=O)C=C(C)C)cc1Nc1nc(Nc2cnn(C)c2)c2sccc2n1 | NCI-H1975 | MTT | – | IC50 | 0.418 µM
COc1c(OCCCN2CCOCC2)ccc2c1N=C(NC(=O)c1sc(C)nc1C)N1CCN=C21 | KPL4 | – | – | EC50 | 0.086 µM
Fc1ccc2c(CNCC3(N4CCC(F)C4)COC3)c[nH]c2c1 (stereo not shown) | GBM6 | – | 30 µM, 48 h | viability | 85.6%
Clc1ccc2c(NN=Cc3cccs3)ccnc2c1 | HEK293 | – | – | IC50 | > 10 µM
